One assay addresses Histone deacetylase 2 (Homo sapiens, UniProt Q92769).
The subject of assay [1] is NCI-H522. Briefly: Cytotoxicity against human NCI-H522 cells assessed as reduction in cell survival at 1 to 5 uM incubated for 3 days in presence of ferroptosis inhibitor, liproxstatin-1 by methylene blue staining based analysis. The settings on record: dose 1-5 µM, time 3.0 day. In kind it is functional.
Assay [2] relates to NCI-H522. Briefly: Induction of cell cycle arrest in human NCI-H522 cells assessed as accumulation at G2/M phase 5 uM incubated for 24 to 72 hrs by PI staining based flow cytometric analysis. The format is functional. The settings on record: time lower […], time upper […].
In another assay the test system is NCI-H226. Description: Cytotoxicity against human NCI-H226 cells assessed as cell growth inhibition incubated for 24 hrs by MTT assay. In kind it is functional, cell-based.
Assay [3] concerns NCI-H522. Briefly: Cytotoxicity against human NCI-H522 cells assessed as cell growth inhibition incubated for 24 hrs by MTT assay. In kind it is functional, cell-based. (Tetrazolium dyes change colour on reduction, which living cells bring about.)
In another assay the test system is MOLT-4. Briefly: Cytotoxicity against human MOLT-4 cells assessed as cell growth inhibition incubated for 24 hrs by MTT assay. The format is functional, cell-based.
Another assay deals with Histone deacetylase 1 (Homo sapiens, UniProt Q13547). Description: Inhibition of full length his6/FLAG-tagged human recombinant HDAC1(1 to 482 residues) expressed in Sf9 insect cells.
Chain of Histone deacetylase 1 (Q13547 whole entry, the tested form may be a part): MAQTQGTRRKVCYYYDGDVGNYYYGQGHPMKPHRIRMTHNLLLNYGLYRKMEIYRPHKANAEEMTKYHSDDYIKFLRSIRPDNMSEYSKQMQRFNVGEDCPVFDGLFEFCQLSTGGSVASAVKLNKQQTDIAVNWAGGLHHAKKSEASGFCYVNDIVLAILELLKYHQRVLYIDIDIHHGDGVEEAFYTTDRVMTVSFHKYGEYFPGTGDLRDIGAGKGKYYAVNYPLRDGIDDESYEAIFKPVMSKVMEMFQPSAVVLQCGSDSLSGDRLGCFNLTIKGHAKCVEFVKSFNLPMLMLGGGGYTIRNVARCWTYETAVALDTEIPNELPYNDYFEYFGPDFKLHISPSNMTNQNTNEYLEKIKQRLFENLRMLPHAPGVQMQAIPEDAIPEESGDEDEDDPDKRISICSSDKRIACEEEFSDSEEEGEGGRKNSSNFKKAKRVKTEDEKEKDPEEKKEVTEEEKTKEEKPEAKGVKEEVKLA
The test system of another assay is A549. Briefly: Cytotoxicity against human A549 cells assessed as cell growth inhibition incubated for 24 hrs by MTT assay. In kind it is functional, cell-based.
In assay [4] the test system is NCI-H522. Briefly: Induction of ferroptosis in human NCI-H522 cells assessed as viability at 5 uM incubated at 0.2 to 10.2 hrs by microscopic analysis. The format is functional, cell-based. The settings on record: time 0.2-10.2 hrs. A digest of the protocol: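 Time-lapse imaging used NCI-H522 cells adhered overnight and equilibrated to 10% CO2, held in sealed flasks on a 37 °C stage. Frames were taken every 12 min, 300 in total, with a ×40 objective. For Kaplan–Meier curves, at least 100 cells were scored, with death counted per 1 h or 0.2 h interval.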

The test system of a further assay is RPMI-8226. Briefly: Cytotoxicity against human RPMI-8226 cells assessed as cell growth inhibition incubated for 24 hrs by MTT assay. The settings on record: RPMI-8226, 24 h.
A further assay has as its system NCI-H23. Description: Cytotoxicity against human NCI-H23 cells assessed as cell growth inhibition at 10 uM incubated for 24 hrs by MTT assay. The settings on record: NCI-H23, 24 h.
Another assay relates to HOP-92. Briefly: Cytotoxicity against human HOP-92 cells assessed as cell growth inhibition incubated for 24 hrs by MTT assay. In kind it is functional, cell-based. A digest of the protocol:
(§1)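 Run within the NCI-60 DTP screen: a single-dose test at 10 μM across about sixty human tumour lines, read as Growth % and mean inhibition. Selected compounds then went to a five-dose assay to derive GI50. Both were single experiments without replicates.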

Another assay deals with K562. Briefly: Cytotoxicity against human K562 cells assessed as cell growth inhibition incubated for 24 hrs by MTT assay. The format is functional, cell-based.
The test system of a further assay is SR. Briefly: Cytotoxicity against human SR cells assessed as cell growth inhibition incubated for 24 hrs by MTT assay. In kind it is functional, cell-based.
Another assay has as its target T1, Histone deacetylase 8 (Homo sapiens, UniProt Q9BY41).
T1 sequence (Q9BY41 whole entry): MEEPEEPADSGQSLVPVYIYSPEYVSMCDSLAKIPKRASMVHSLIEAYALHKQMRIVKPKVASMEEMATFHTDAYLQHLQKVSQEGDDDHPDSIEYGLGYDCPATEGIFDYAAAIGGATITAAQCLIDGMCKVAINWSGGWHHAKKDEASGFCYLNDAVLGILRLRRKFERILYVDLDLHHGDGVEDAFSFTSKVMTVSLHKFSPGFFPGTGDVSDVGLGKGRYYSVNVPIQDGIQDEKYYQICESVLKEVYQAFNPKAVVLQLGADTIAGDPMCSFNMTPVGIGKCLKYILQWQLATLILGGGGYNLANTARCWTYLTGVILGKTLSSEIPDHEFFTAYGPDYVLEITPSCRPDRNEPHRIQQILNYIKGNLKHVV
Briefly: Inhibition of full length C-terminal his-tagged human recombinant HDAC8 expressed in Sf9 insect cells.

The test system of assay [5] is NCI-H522. Briefly: Induction of cell cycle arrest in human NCI-H522 cells assessed as accumulation at S phase 5 uM incubated for 24 to 72 hrs by PI staining based flow cytometric analysis. In kind it is functional. The settings on record: time lower […], time upper […]. A general note: Flow cytometry measures light scatter and fluorescence of single cells or particles in a stream.

A further assay deals with Histone deacetylase 3 (Homo sapiens, UniProt O15379). Description: Inhibition of full length C-terminal his6/FLAG-tagged human recombinant HDAC3 ([…]) expressed in Sf9 insect cells.
Chain of Histone deacetylase 3 (O15379 whole entry): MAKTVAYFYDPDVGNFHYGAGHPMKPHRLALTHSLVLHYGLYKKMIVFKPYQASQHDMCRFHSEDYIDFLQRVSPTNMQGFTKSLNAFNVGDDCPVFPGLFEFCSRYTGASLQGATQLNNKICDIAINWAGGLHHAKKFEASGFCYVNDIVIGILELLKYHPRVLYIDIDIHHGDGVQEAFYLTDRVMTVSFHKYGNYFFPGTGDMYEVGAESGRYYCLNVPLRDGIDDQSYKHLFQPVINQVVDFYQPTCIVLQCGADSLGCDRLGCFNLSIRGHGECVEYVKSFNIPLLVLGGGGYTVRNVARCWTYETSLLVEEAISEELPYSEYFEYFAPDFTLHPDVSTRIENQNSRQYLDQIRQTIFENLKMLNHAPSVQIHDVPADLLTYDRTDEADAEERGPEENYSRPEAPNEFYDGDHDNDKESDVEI
The test system of assay [6] is Panel NCI-60 (60 carcinoma cell lines). Description: Cytotoxicity against human NCI-60 cells assessed as cell growth inhibition incubated for 24 hrs by MTT assay. The format is functional, cell-based. The gist of the method: as §1

SMILES strings stand for the structures. pIC50: −log10 of the molar value. Activity calls are given as the source filed them. The calls are words filed in the database; no cut-off is given here.

Chain of Histone deacetylase 2 (Q92769 whole entry): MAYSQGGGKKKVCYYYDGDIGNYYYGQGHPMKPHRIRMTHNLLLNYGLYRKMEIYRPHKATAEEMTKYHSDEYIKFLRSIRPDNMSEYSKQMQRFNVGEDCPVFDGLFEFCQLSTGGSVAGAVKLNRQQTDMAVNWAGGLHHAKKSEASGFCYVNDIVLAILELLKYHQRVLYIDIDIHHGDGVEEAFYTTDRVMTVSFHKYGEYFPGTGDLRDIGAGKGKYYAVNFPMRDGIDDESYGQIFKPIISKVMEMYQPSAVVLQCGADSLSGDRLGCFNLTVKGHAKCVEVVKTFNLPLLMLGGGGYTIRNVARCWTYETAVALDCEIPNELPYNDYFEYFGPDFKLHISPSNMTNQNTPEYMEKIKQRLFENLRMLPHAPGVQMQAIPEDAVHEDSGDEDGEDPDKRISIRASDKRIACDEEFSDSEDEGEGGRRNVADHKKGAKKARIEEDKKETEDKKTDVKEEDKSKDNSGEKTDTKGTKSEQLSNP

For `C#Cc1nc(C(=O)NCCCCCCC(=O)NO)cs1`, the pIC50 – broadly, −log10 of the IC50, conventionally taken in molar units – is 7.03 against Histone deacetylase 2, 7.17 at Histone deacetylase 1, 6.49 on Histone deacetylase 8 and 7.30 on Histone deacetylase 3. Besides, the result with NCI-H522 [1], in the assay on NCI-H522 [2], in the assay on NCI-H226, in the assay with NCI-H522 [3], in the assay with MOLT-4 and in the assay with A549 was Active. The outcome (in the assay with NCI-H522 [4]; in the assay on HOP-92; in the assay with K562; in the assay on SR; in the assay with NCI-H522 [5]; in assay [6]) was Active. For the same compound, the results for the GI50 in the assay on RPMI-8226 and with NCI-H23 were 350 nM and 780 nM, respectively.

The values are drawn from ChEMBL document CHEMBL5096224, “First-in-Class Dual Mechanism Ferroptosis-HDAC Inhibitor Hybrids” (J Med Chem, 2022).
